Measurements taken from ChEMBL document CHEMBL4765226, “Identification of a Human Toll-Like Receptor (TLR) 8-Specific Agonist and a Functional Pan-TLR Inhibitor in 2-Aminoimidazoles” (J Med Chem, 2016).
Active and inactive are the calls of the source. The rule behind the calls is not given here.

Tests used:
[1] = target: T1, Toll-like receptor 8 (Homo sapiens) (UniProt Q9NR97); experiment: Agonist activity at TLR8 in human PBMC cells assessed as induction of TNFalpha production incubated for 16 hrs by immunoassay; assay type: cell-based; conditions: filed as agonist
T1 sequence (whole entry): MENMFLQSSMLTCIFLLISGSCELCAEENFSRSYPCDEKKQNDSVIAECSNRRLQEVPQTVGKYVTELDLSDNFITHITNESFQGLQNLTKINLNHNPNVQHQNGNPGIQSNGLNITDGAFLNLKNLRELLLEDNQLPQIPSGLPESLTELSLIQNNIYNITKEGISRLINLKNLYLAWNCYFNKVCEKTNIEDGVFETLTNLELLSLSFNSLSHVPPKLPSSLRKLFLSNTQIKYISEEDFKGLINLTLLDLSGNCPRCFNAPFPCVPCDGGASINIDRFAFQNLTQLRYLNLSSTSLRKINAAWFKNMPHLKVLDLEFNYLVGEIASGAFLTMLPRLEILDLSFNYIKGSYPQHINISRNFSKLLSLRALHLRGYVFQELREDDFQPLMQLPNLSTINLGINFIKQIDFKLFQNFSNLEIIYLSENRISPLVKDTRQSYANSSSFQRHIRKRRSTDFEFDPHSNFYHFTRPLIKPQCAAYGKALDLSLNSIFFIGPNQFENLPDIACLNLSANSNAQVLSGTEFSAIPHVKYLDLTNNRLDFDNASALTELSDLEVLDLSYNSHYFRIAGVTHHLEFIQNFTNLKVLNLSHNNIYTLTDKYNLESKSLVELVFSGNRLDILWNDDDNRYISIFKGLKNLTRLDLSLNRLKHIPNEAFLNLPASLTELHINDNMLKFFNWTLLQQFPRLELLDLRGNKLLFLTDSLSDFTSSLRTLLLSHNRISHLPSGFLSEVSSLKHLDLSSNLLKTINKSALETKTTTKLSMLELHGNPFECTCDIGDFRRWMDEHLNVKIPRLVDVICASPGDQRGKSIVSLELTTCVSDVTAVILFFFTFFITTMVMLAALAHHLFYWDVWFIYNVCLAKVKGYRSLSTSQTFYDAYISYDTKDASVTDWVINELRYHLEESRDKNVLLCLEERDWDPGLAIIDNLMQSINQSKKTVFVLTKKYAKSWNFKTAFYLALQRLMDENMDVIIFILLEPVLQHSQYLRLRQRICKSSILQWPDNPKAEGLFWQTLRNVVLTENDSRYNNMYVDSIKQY
In short: (§1)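 Fresh human PBMCs isolated from venous blood, plated at 10^5 cells in 100 µL per well and stimulated for 16 h with graded concentrations of compound. Supernatants were collected by centrifugation and assayed in duplicate with a multiplexed cytokine/chemokine magnetic bead array.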

[2] = target: T1, Toll-like receptor 8 (Homo sapiens); experiment: Agonist activity at TLR8 in human PBMC cells assessed as induction of IL-1beta production incubated for 16 hrs by immunoassay; assay type: cell-based; conditions: filed as agonist; in short: as §1
[3] = target: T1, Toll-like receptor 8 (Homo sapiens); experiment: Agonist activity at TLR8 in human PBMC cells assessed as induction of IL-6 production incubated for 16 hrs by immunoassay; assay type: cell-based; conditions: filed as agonist; in short: as §1
[4] = target: T1, Toll-like receptor 8 (Homo sapiens); experiment: Agonist activity at TLR8 in human PBMC cells assessed as induction of IL-12p40 production incubated for 16 hrs by immunoassay; assay type: cell-based; conditions: filed as agonist; in short: as §1
[5] = target: T1, Toll-like receptor 8 (Homo sapiens); experiment: Agonist activity at TLR8 in human PBMC cells assessed as induction of IFNgamma production incubated for 16 hrs by immunoassay; assay type: cell-based; conditions: filed as agonist; in short: as §1
[6] = target: T1, Toll-like receptor 8 (Homo sapiens); experiment: Agonist activity at TLR8 in human PBMC cells assessed as induction of MCP1 production incubated for 16 hrs by immunoassay; assay type: cell-based; conditions: filed as agonist; in short: as §1
[7] = target: T1, Toll-like receptor 8 (Homo sapiens); experiment: Agonist activity at TLR8 in human PBMC cells assessed as induction of MIP-1alpha production incubated for 16 hrs by immunoassay; assay type: cell-based; conditions: filed as agonist; in short: as §1
[8] = target: T1, Toll-like receptor 8 (Homo sapiens); experiment: Agonist activity at TLR8 in human PBMC cells assessed as induction of MIP-1beta production incubated for 16 hrs by immunoassay; assay type: cell-based; conditions: filed as agonist; in short: as §1
[9] = target: T1, Toll-like receptor 8 (Homo sapiens); experiment: Agonist activity at TLR8 in human monocytes assessed as induction of NF-kappaB phosphorylation measured after 15 mins in presence of 10% FBS by Alexa fluor 647 dye based flow cytometry analysis; assay type: cell-based; conditions: Monocyte, filed as agonist, in the assay text read “PE-Cy7 dye” for “Alexa fluor 647 dye”
In short: (§2)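 Whole human blood with anticoagulant was added to serial compound dilutions in RPMI with 10% FBS and held at 37 °C for 15 min. Samples were lysed and fixed three times, permeabilized in ice-cold methanol for 30 min, then stained on ice for 60 min with anti-NF-κB p65-PECy7, p38MAPK-PE and ERK1/2-AlexaFluor 647. Flow cytometry acquired 100,000 gated events; monocytes and polymorphonuclear cells were gated.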

[10] = target: T1, Toll-like receptor 8 (Homo sapiens); experiment: Agonist activity at TLR8 in human polymorphonuclear leucocyte cells assessed as induction of NF-kappaB phosphorylation measured after 15 mins in presence of 10% FBS by Alexa fluor 647 dye based flow cytometry analysis; assay type: tissue-based; conditions: filed as agonist, in the assay text read “PE-Cy7 dye” for “Alexa fluor 647 dye”; in short: as §2

Activity [1] | Activity [2] | Activity [3] | Activity [4] | Activity [5] | Activity [6] | Activity [7] | Activity [8] | Activity [9] | Activity [10] | SMILES
Active | Active | Active | Active | Active | Active | Active | Active | Dose-dependent effect | Dose-dependent effect | CCCCCn1c(N)nc2c(C)cccc21
– | – | – | – | – | – | – | – | Dose-dependent effect | Dose-dependent effect | CCCCCc1cc2c(CCCCCN)cccc2nc1N
– | – | – | – | – | – | – | – | Dose-dependent effect | Dose-dependent effect | CCCCCc1cc2ccccc2nc1N
